Test results as given in ChEMBL document CHEMBL4020824, “Discovery of Potent and Orally Bioavailable Dihydropyrazole GPR40 Agonists” (J Med Chem, 2018).
Each block holds one molecule with its values, some of them ahead of it. Active and inactive are the calls of the source. The rule behind the calls is not given here.

Legend:
[1] = biological target: T1, Free fatty acid receptor 1 (Homo sapiens, UniProt O14842); assay: Agonist activity at human GPR40 expressed in CHOA12 cells assessed as induction of Ca2+ mobilization by FLIPR assay; type: functional, cell-based
T1 sequence (O14842 whole entry): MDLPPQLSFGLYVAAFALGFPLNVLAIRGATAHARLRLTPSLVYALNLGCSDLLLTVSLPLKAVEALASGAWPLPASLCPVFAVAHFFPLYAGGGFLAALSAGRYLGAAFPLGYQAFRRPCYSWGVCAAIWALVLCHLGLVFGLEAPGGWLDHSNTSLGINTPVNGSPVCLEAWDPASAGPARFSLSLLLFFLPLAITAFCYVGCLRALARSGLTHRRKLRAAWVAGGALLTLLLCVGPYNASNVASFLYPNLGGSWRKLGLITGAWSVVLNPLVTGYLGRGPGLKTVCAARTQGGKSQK

[2] = biological target: T1, Free fatty acid receptor 1; assay: Agonist activity at human GPR40 expressed in CHOA12 cells assessed as induction of Ca2+ mobilization at 8.3 uM by FLIPR assay relative to compound 2; type: functional, cell-based
Liver [3] = assay: (§1) Stability in human liver microsomes assessed as parent compound remaining at 1 to 3 uM incubated for 20 mins in presence NADPH measured up to 90 mins by LC/MS/MS analysis; type: ADME, microsome; conditions: microsomes, 20 min, 3 µM
Method in brief: (§2)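 Human or rat liver microsomal incubations. The read-outs were % parent remaining, % D-ring dealkylation metabolites, % GSH adducts, and half-life (min). The metabolites followed were CYP450-mediated oxidative de-alkylation products (phenols) and GSH conjugates.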

Liver [4] = assay: (§3) Half life in human liver microsomes at 1 to 3 uM incubated for 20 mins in presence NADPH measured up to 90 mins by LC/MS/MS analysis; type: ADME, microsome; conditions: microsomes, 20 min, 3 µM
Liver [5] = assay: (§4) Stability in rat liver microsomes assessed as parent compound remaining at 1 to 3 uM incubated for 20 mins in presence NADPH measured up to 90 mins by LC/MS/MS analysis; type: ADME, microsome; conditions: microsomes, 20 min, 3 µM; method in brief: as §2
Liver [6] = assay: (§5) Half life in rat liver microsomes at 1 to 3 uM incubated for 20 mins in presence NADPH measured up to 90 mins by LC/MS/MS analysis; type: ADME, microsome; conditions: microsomes, 20 min, 3 µM
[7] = Half life in CD1 mouse at 1 mg/kg, iv administered as bolus dose or 1 mg/kg, po administered as single dose measured up to 24 hrs post dose by LC-MS/MS analysis; type: ADME, organism-based; conditions: in vivo
[8] = Clearance in CD1 mouse at 1 mg/kg, iv administered as bolus dose or 1 mg/kg, po administered as single dose measured up to 24 hrs post dose by LC-MS/MS analysis; type: ADME, organism-based; conditions: in vivo
[9] = Volume of distribution at steady state in CD1 mouse at 1 mg/kg, iv via bolus dose or 1 mg/kg, po administered as single dose measured up to 24 hrs post dose by LC-MS/MS analysis; type: ADME, organism-based; conditions: in vivo, read-out: Vdss
[10] = Cmax in Sprague-Dawley rat at 3 mg/kg, po administered as single dose measured up to 24 hrs post dose by LC-MS/MS analysis; type: ADME, organism-based; design: dose 3 mg/kg, route oral; conditions: in vivo
[11] = Tmax in Sprague-Dawley rat at 3 mg/kg, po administered as single dose measured up to 24 hrs post dose by LC-MS/MS analysis; type: ADME, organism-based; conditions: in vivo
[12] = Half life in Sprague-Dawley rat at 1 mg/kg, iv administered as single dose measured up to 24 hrs post dose by LC-MS/MS analysis; type: ADME, organism-based; conditions: in vivo
[13] = Clearance in Sprague-Dawley rat at 1 mg/kg, iv administered as single dose measured up to 24 hrs post dose by LC-MS/MS analysis; type: ADME, organism-based; conditions: in vivo
[14] = Volume of distribution at steady state in Sprague-Dawley rat at 1 mg/kg, iv administered as single dose measured up to 24 hrs post dose by LC-MS/MS analysis; type: ADME, organism-based; conditions: in vivo, read-out: Vdss
[15] = Oral bioavailability in Sprague-Dawley rat at 3 mg/kg administered via gavage as single dose measured up to 24 hrs post dose by LC-MS/MS analysis; type: ADME, organism-based; conditions: in vivo
[16] = Cmax in C57BL6 mouse at 3 mg/kg, po administered as single dose via gavage measured up to 24 hrs post dose by LC-MS/MS analysis; type: ADME, organism-based; design: dose 3 mg/kg, route oral; conditions: in vivo
[17] = Tmax in C57BL6 mouse at 3 mg/kg, po administered as single dose measured up to 24 hrs post dose by LC-MS/MS analysis; type: ADME, organism-based; conditions: in vivo
[18] = Oral bioavailability in C57BL6 mouse at 3 mg/kg administered as single dose via gavage measured up to 24 hrs post dose by LC-MS/MS analysis; type: ADME, organism-based; conditions: in vivo
[19] = Cmax in cynomolgus monkey at 0.5 mg/kg, po administered as single dose measured up to 24 hrs post dose by LC-MS/MS analysis; type: ADME, organism-based, Macaca fascicularis; design: dose 0.5 mg/kg, route oral; conditions: in vivo
[20] = Tmax in cynomolgus monkey at 0.5 mg/kg, po administered as single dose measured up to 24 hrs post dose by LC-MS/MS analysis; type: ADME, organism-based, Macaca fascicularis; conditions: in vivo
[21] = Half life in cynomolgus monkey at 0.2 mg/kg, iv administered as single dose measured up to 24 hrs post dose by LC-MS/MS analysis; type: ADME, organism-based, Macaca fascicularis; conditions: in vivo
[22] = Clearance in cynomolgus monkey at 0.2 mg/kg, iv administered as single dose measured up to 24 hrs post dose by LC-MS/MS analysis; type: ADME, organism-based, Macaca fascicularis; conditions: in vivo
[23] = Volume of distribution at steady state in cynomolgus monkey at 0.2 mg/kg, iv administered as single dose measured up to 24 hrs post dose by LC-MS/MS analysis; type: ADME, organism-based, Macaca fascicularis; conditions: in vivo, read-out: Vdss
[24] = Oral bioavailability in cynomolgus monkey at 0.5 mg/kg administered via gavage as single dose measured up to 24 hrs post dose by LC-MS/MS analysis; type: ADME, organism-based, Macaca fascicularis; conditions: in vivo
[25] = biological target: T2, Peroxisome proliferator-activated receptor gamma (Homo sapiens, UniProt P37231); assay: Agonist activity at PPARgamma (unknown origin)
T2 sequence (P37231 whole entry): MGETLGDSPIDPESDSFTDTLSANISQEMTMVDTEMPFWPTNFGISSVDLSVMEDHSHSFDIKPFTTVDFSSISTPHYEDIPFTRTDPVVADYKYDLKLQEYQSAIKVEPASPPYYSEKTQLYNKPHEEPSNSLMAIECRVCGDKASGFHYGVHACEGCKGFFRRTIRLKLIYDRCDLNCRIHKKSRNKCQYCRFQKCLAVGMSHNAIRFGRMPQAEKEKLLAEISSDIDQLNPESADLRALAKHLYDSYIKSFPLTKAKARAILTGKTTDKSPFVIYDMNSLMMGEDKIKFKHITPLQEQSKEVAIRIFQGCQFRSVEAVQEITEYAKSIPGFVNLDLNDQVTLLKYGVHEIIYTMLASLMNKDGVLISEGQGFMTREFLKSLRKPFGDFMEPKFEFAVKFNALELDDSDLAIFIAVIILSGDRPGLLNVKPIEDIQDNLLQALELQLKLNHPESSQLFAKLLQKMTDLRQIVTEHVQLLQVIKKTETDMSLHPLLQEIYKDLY

Liver [26] = assay: Drug level in human liver microsomes treated with 2-((4S,5S)-1-(4-((1-(2-Fluoro-5-methoxyphenyl)piperidin-4-yl)-oxy)phenyl)-4-methyl-3-(trifluoromethyl)-4,5-dihydro-1H-pyrazol-5-yl)acetic acid at 1 to 3 uM incubated for 20 mins in presence of NADPH measured after 90 mins by LC/MS/MS analysis; type: ADME, microsome; method in brief: as §2
Liver [27] = assay: Drug level in rat liver microsomes treated with 2-((4S,5S)-1-(4-((1-(2-Fluoro-5-methoxyphenyl)piperidin-4-yl)-oxy)phenyl)-4-methyl-3-(trifluoromethyl)-4,5-dihydro-1H-pyrazol-5-yl)acetic acid at 1 to 3 uM incubated for 20 mins in presence of NADPH measured after 90 mins by LC/MS/MS analysis; type: ADME, microsome; method in brief: as §2
[28] = as §1; type: ADME, microsome; conditions: liver microsomes, read-out: Stability; method in brief: as §2
[29] = as §3; type: ADME, microsome; conditions: liver microsomes
[30] = as §4; type: ADME, microsome; conditions: liver microsomes, read-out: Stability; method in brief: as §2
[31] = as §5; type: ADME, microsome; conditions: liver microsomes
[32] = Half life in Beagle dog at 0.5 mg/kg, iv administered as single dose measured up to 24 hrs post dose by LC-MS/MS analysis; type: ADME, organism-based, Canis lupus familiaris; conditions: in vivo
[33] = Clearance in Beagle dog at 0.5 mg/kg, iv administered as single dose measured up to 24 hrs post dose by LC-MS/MS analysis; type: ADME, organism-based, Canis lupus familiaris; conditions: in vivo
[34] = Volume of distribution at steady state in Beagle dog at 0.5 mg/kg, iv administered as single dose measured up to 24 hrs post dose by LC-MS/MS analysis; type: ADME, organism-based, Canis lupus familiaris; conditions: in vivo, read-out: Vdss
[35] = Half life in cynomolgus monkey at 0.5 mg/kg, iv administered as single dose measured up to 24 hrs post dose by LC-MS/MS analysis; type: ADME, organism-based, Macaca fascicularis; conditions: in vivo
[36] = Clearance in cynomolgus monkey at 0.5 mg/kg, iv administered as single dose measured up to 24 hrs post dose by LC-MS/MS analysis; type: ADME, organism-based, Macaca fascicularis; conditions: in vivo
[37] = Volume of distribution at steady state in cynomolgus monkey at 0.5 mg/kg, iv administered as single dose measured up to 24 hrs post dose by LC-MS/MS analysis; type: ADME, organism-based, Macaca fascicularis; conditions: in vivo, read-out: Vdss

Compound: COc1cc(N2CC[C@@H](Oc3ccc(N4N=C(C(F)(F)F)[C@@H](C)[C@@H]4CC(=O)O)cc3)[C@H](F)C2)c(Cl)cn1
EC50 [1]: 180 nM

Compound: COc1ccc(Cl)c(N2CCC(Oc3ccc(N4N=C(C(F)(F)F)[C@@H](C)[C@@H]4CC(=O)O)cc3)CC2)c1
EC50 [1]: 100 nM

Compound: COc1ccc(F)c(N2CCC(Oc3ccc(N4N=C(C(F)(F)F)[C@@H](C)[C@@H]4CC(=O)O)cc3)CC2)c1
EC50 [1]: 110 nM
Stability (Liver [3]): 42%
t1/2 (Liver [4]): 0.8 h
Stability (Liver [5]): 27%
t1/2 (Liver [6]): 0.383 h
half-life [7]: 1.5 h
clearance [8]: 6 mL/min/kg
Vd [9]: 0.8 L/kg
Cmax [10]: 1100 nM
Tmax [11]: 0.7 h
half-life [12]: 1.4 h
clearance [13]: 17 mL/min/kg
Vd [14]: 0.6 L/kg
bioavailability [15]: 36%
Cmax [16]: 3400 nM
Tmax [17]: 1 h
bioavailability [18]: 96%
Cmax [19]: 200 nM
Tmax [20]: 2 h
half-life [21]: 5.3 h
clearance [22]: 6.6 mL/min/kg
Vd [23]: 1.7 L/kg
bioavailability [24]: 66%
EC50 [25]: > 50000 nM

Compound: C[C@@H]1C(C(F)(F)F)=NN(c2ccc(OC3CCN(c4cc(Cl)ccc4Cl)CC3)cc2)[C@H]1CC(=O)O
EC50 [1]: 250 nM

Compound: C[C@@H]1C(C(F)(F)F)=NN(c2ccc(OC3CCN(c4cccc(F)n4)CC3)cc2)[C@H]1CC(=O)O
EC50 [1]: 390 to 860 nM

Compound: CCOc1ccc(F)c(N2CCC(Oc3ccc(N4N=C(C(F)(F)F)[C@@H](C)[C@@H]4CC(=O)O)cc3)CC2)c1
EC50 [1]: 220 nM

Compound: COc1ccc(F)c(N2CC[C@@H](Oc3ccc(N4N=C(C(F)(F)F)[C@@H](C)[C@@H]4CC(=O)O)cc3)[C@H](F)C2)c1
EC50 [1]: 70 nM

Second part, the molecule after the results:

EC50 [1]: 150 to 180 nM
Compound: COc1cc(N2CCC(Oc3ccc(N4N=C(C(F)(F)F)[C@@H](C)[C@@H]4CC(=O)O)cc3)CC2)c(F)cn1

Activity [2]: Active
Compound: COc1ccc(F)c(N2CCC(Oc3ccc(N4C[C@H](C(F)(F)F)C[C@@H]4CC(=O)O)cc3)CC2)c1

Drug uptake (Liver [26]): Metabolite_Detected
Drug uptake (Liver [27]): Metabolite_Detected
Compound: C[C@@H]1C(C(F)(F)F)=NN(c2ccc(OC3CCN(c4cc(O)ccc4F)CC3)cc2)[C@H]1CC(=O)O

EC50 [1]: 150 nM
remaining at 20 min, up to 3 µM [28]: 93%
half-life [29]: 1.58 h
remaining at 20 min, up to 3 µM [30]: 79%
half-life [31]: 0.617 h
half-life [7]: 3.3 h
clearance [8]: 1.6 mL/min/kg
Vd [9]: 0.7 L/kg
Cmax [10]: 3200 nM
Tmax [11]: 1.7 h
half-life [12]: 3.4 h
clearance [13]: 5 mL/min/kg
Vd [14]: 0.8 L/kg
bioavailability [15]: 89%
half-life [32]: 7.3 h
clearance [33]: 2.6 mL/min/kg
Vd [34]: 0.6 L/kg
half-life [35]: 9.4 h
clearance [36]: 4 mL/min/kg
Vd [37]: 2.2 L/kg
Compound: CCOc1ccc(F)c(N2CC[C@@H](Oc3ccc(N4N=C(C(F)(F)F)[C@@H](C)[C@@H]4CC(=O)O)cc3)[C@H](F)C2)c1

EC50 [1]: 190 to 250 nM
Compound: CCOc1cc(N2CC[C@@H](Oc3ccc(N4N=C(C(F)(F)F)[C@@H](C)[C@@H]4CC(=O)O)cc3)[C@H](C)C2)c(Cl)cn1
